Source: PMC4876717 (ACS chemical neuroscience, 2015)
Blank lines part the entries; values can stand above or below the molecule they belong to.

Tests used:
[1] = Lipophilicity, n-octanol/PBS liquid-liquid partition; format: physicochemical; details: pH 7.4
In short: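 Radiolabelled test compound (~150,000 cpm) shaken with n-octanol (3.0 g) and 0.1 M sodium phosphate-buffered saline pH 7.40 (3.0 g): vortexed 3 min at room temperature, centrifuged 3500 rpm 5 min. Weighed aliquots of each phase gamma-counted. Remaining organic layer repartitioned until logD values were consistent. LogD = log[(cpm/g octanol)/(cpm/g PBS)]. Triplicate.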

[2] = Whole body biodistribution in mice; format: in vivo, ddY mice; details: for Distribution of radioactivity, blood / Distribution of radioactivity, brain / Distribution of radioactivity, heart / Distribution of radioactivity, kidneys / Distribution of radioactivity, liver / Distribution of radioactivity, lungs / Distribution of radioactivity, muscle / Distribution of radioactivity, small intestine / Distribution of radioactivity, spleen / Distribution of radioactivity, testes: mean ± SD, n = 3
In short: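 Male ddY mice (7 weeks, 34–36 g) given tracer in saline (2 MBq, 0.03 nmol/200 μL) via tail vein. Three mice killed at each time point: 1, 5, 15, 30 and 60 min. Blood, brain, heart, lung, liver, spleen, kidneys, small intestine with contents, muscle and testes removed and weighed. Tissues gamma-counted with decay correction. Uptake expressed as %ID/g wet tissue.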

[3] = PET imaging in rats, brain uptake; format: in vivo, Sprague-Dawley rats
In short: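 Male Sprague-Dawley rats (7 weeks, 210–230 g) under isoflurane (5% induction, 1–2% maintenance). Tail-vein catheter used to inject tracer (40–51 MBq, 0.7–1 nmol/200 μL). Scans: 90 min 3D list mode, 350–750 keV, binned 1 min × 4, 2 min × 8, […]. Filtered back-projection. ROIs on whole brain, cerebral cortex and cerebellum. Decay-corrected SUV from injected activity and body weight. n = 3.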

FAAH [4] = molecular target: T1, FAAH (Rattus norvegicus, UniProt P97612); assay: PET blocking study with URB597 in rats; format: in vivo, Sprague-Dawley rats; details: pretreatment with URB597 3 mg/kg, 30 min iv before injection
T1 sequence (P97612 1-579): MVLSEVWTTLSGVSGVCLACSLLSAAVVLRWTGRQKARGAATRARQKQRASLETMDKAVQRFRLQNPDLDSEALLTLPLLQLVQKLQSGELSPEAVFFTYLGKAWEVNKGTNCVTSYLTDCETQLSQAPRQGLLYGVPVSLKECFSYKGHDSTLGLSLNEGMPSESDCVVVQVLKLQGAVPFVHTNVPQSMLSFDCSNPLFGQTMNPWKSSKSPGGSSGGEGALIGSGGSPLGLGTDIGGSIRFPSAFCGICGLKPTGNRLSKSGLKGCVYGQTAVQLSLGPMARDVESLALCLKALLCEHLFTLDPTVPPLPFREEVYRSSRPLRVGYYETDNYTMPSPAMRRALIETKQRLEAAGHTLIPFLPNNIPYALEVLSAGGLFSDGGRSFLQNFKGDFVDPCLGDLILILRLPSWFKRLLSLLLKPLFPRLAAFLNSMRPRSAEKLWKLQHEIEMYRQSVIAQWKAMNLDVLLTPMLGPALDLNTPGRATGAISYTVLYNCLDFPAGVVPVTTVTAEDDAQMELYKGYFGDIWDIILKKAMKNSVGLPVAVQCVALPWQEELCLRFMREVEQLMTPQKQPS
In short: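 Blocking arm of the rat brain PET, run in male Sprague-Dawley rats under isoflurane. Unlabelled FAAH inhibitor (3.0 mg/kg, in 300 μL saline with 10% ethanol and 5% Tween 80) given 30 min before the tracer (40–51 MBq, 0.7–1 nmol iv). Dynamic 90 min list-mode scan. Regional brain uptake taken as decay-corrected SUV and compared with baseline. Three rats per condition.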

[5] = Radiometabolite analysis in rat plasma and brain homogenate; format: in vivo, Sprague-Dawley rats; details: 15 min post-tracer injection
In short: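 Sprague-Dawley rats (n = 3) given tracer iv (82 MBq, 1.1 nmol) and killed at 15 min. Plasma separated (15,000 g, 2 min, 4 °C) and deproteinised with equal volume acetonitrile. Brain homogenised in ice-cold acetonitrile/water 1:1 and centrifuged; supernatant recovery >90%. Supernatants run on radio-HPLC (C18, acetonitrile/0.05 M NH4OAc 2:8, 2 mL/min). Parent fraction = parent peak area/total peak area × 100, decay-corrected.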

PgP/Bcrp = assay: PET imaging in wild-type and PgP/Bcrp knockout mice; format: in vivo
In short: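 Male […] mice, wild-type and Abcb1a/1b−/−Abcg2−/− (17–18 weeks), set up in the scanner as for the rat scans. Tracer (18 MBq, 0.12 nmol/100 μL) injected via tail-vein line. Dynamic 3D list-mode acquisition for 60 min (1 min × 4, 2 min × 8, 5 min × 8). Regional time-activity curves taken as SUV, processed as for rats. Three mice per genotype.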

[6] = Stability of formulated tracer; format: physicochemical; details: within 90 min after formulation in saline
[7] = cited from earlier work
FAAH [8] = details: read-out: IC50 to FAAH in vitro; cited from earlier work
[9] = system: triacylglycerol hydrolase (TGH); details: relative to FAAH; cited from earlier work
[10] = system: hydrolytic enzyme KIAA1363; details: relative to FAAH; cited from earlier work

logD [1]: 3.43 | brain uptake ([2]; mice biodistribution): 0.8 SUV | Distribution of radioactivity, blood ([2]; mice, 1 min after injection): 1.83 ± 0.15 %ID/g | Distribution of radioactivity, brain ([2]; mice, 1 min after injection): 1.87 ± 0.20 %ID/g | Distribution of radioactivity, heart ([2]; mice, 1 min after injection): 6.89 ± 0.60 %ID/g | Distribution of radioactivity, kidneys ([2]; mice, 1 min after injection): 12.64 ± 0.56 %ID/g | Distribution of radioactivity, liver ([2]; mice, 1 min after injection): 9.78 ± 1.10 %ID/g | Distribution of radioactivity, lungs ([2]; mice, 1 min after injection): 17.47 ± 3.88 %ID/g | Distribution of radioactivity, muscle ([2]; mice, 1 min after injection): 1.78 ±0.16 %ID/g | Distribution of radioactivity, small intestine ([2]; mice, 1 min after injection): 3.08 ± 0.29 %ID/g | Distribution of radioactivity, spleen ([2]; mice, 1 min after injection): 2.28 ± 0.50 %ID/g | Distribution of radioactivity, testes ([2]; mice, 1 min after injection): 0.44 ± 0.05 %ID/g | Distribution of radioactivity, blood ([2]; mice, 5 min after injection): 0.75 ± 0.07 %ID/g | Distribution of radioactivity, brain ([2]; mice, 5 min after injection): 2.27 ± 0.16 %ID/g | Distribution of radioactivity, heart ([2]; mice, 5 min after injection): 1.65 ± 0.07 %ID/g | Distribution of radioactivity, kidneys ([2]; mice, 5 min after injection): 17.17 ± 1.67 %ID/g | Distribution of radioactivity, liver ([2]; mice, 5 min after injection): 18.61 ± 2.31 %ID/g | Distribution of radioactivity, lungs ([2]; mice, 5 min after injection): 4.88 ± 0.41 %ID/g | Distribution of radioactivity, muscle ([2]; mice, 5 min after injection): 1.03 ± 0.09 %ID/g | Distribution of radioactivity, small intestine ([2]; mice, 5 min after injection): 7.22 ± 0.89 %ID/g | Distribution of radioactivity, spleen ([2]; mice, 5 min after injection): 1.29 ± 0.22 %ID/g | Distribution of radioactivity, testes ([2]; mice, 5 min after injection): 0.67 ± 0.02 %ID/g | Distribution of radioactivity, blood ([2]; mice, 15 min after injection): 0.38 ± 0.03 %ID/g | Distribution of radioactivity, brain ([2]; mice, 15 min after injection): 1.81 ± 0.09 %ID/g | Distribution of radioactivity, heart ([2]; mice, 15 min after injection): 0.55 ± 0.01 %ID/g | Distribution of radioactivity, kidneys ([2]; mice, 15 min after injection): 13.70 ± 0.69 %ID/g | Distribution of radioactivity, liver ([2]; mice, 15 min after injection): 20.05 ± 1.43 %ID/g | Distribution of radioactivity, lungs ([2]; mice, 15 min after injection): 1.20 ± 0.04 %ID/g | Distribution of radioactivity, muscle ([2]; mice, 15 min after injection): 0.58 ± 0.17 %ID/g | Distribution of radioactivity, small intestine ([2]; mice, 15 min after injection): 18.54 ± 4.00 %ID/g | Distribution of radioactivity, spleen ([2]; mice, 15 min after injection): 0.60 ± 0.03 %ID/g | Distribution of radioactivity, testes ([2]; mice, 15 min after injection): 0.59 ± 0.00 %ID/g | Distribution of radioactivity, blood ([2]; mice, 30 min after injection): 0.34 ± 0.05 %ID/g | Distribution of radioactivity, brain ([2]; mice, 30 min after injection): 1.40 ± 0.15 %ID/g | Distribution of radioactivity, heart ([2]; mice, 30 min after injection): 0.51 ± 0.03 %ID/g | Distribution of radioactivity, kidneys ([2]; mice, 30 min after injection): 9.55 ± 0.65 %ID/g | Distribution of radioactivity, liver ([2]; mice, 30 min after injection): 17.47 ± 1.10 %ID/g | Distribution of radioactivity, lungs ([2]; mice, 30 min after injection): 1.19 ± 0.18 %ID/g | Distribution of radioactivity, muscle ([2]; mice, 30 min after injection): 0.50 ± 0.17 %ID/g | Distribution of radioactivity, spleen ([2]; mice, 30 min after injection): 0.49 ± 0.03 %ID/g | Distribution of radioactivity, testes ([2]; mice, 30 min after injection): 0.48 ± 0.02 %ID/g | Distribution of radioactivity, heart ([2]; mice, 60 min after injection): 0.32 ± 0.03 %ID/g | Distribution of radioactivity, kidneys ([2]; mice, 60 min after injection): 6.20 ± 0.70 %ID/g | Distribution of radioactivity, liver ([2]; mice, 60 min after injection): 13.69 ±0.63 %ID/g | Distribution of radioactivity, lungs ([2]; mice, 60 min after injection): 0.64 ± 0.08 %ID/g | Distribution of radioactivity, muscle ([2]; mice, 60 min after injection): 0.24 ± 0.04 %ID/g | Distribution of radioactivity, small intestine ([2]; mice, 60 min after injection): 13.75 ±3.44 %ID/g | Distribution of radioactivity, spleen ([2]; mice, 60 min after injection): 0.37 ±0.01 %ID/g | Distribution of radioactivity, testes ([2]; mice, 60 min after injection): 0.30 ± 0.03 %ID/g | blood clearance, 1 min/60 min ratio ([2]; mice, blood radioactivity): 6.1 | brain washout, 5 min/60 min ratio ([2]; mice, brain radioactivity): 2.6 | time of peak radioactivity in brain tissues ([3]; rat brain PET, after injection): 1.5 min | highest (peak) radioactivity in cerebellar nuclei ([3]; rat brain PET, baseline): 0.87 SUV | brain washout, 5 min/60 min ratio ([3]; rat whole brain PET): 5.1 | maximum uptake in whole brain ([3]; rat whole brain PET): 0.65 SUV | specificity to FAAH in rat brains (FAAH [4]): modest | metabolism (radioactivity associated with hydrophilic metabolites) ([5]; rat brain homogenates): 75% | metabolism (radioactivity associated with hydrophilic metabolites) ([5]; rat plasma): 90% | peak brain uptake, cerebellum (PgP/Bcrp; PgP/Bcrp KO mice): 1.04 SUV | ratio of KO/WT in AUC, cerebellum (PgP/Bcrp; PgP/Bcrp KO vs wild type mice): 1.2 | ratio of KO/WT in AUC, cerebral cortex (PgP/Bcrp; PgP/Bcrp KO vs wild type mice): 1.2 | substrate for Pgp/Bcrp (PgP/Bcrp; mice, blood-brain barrier): not likely a substrate for Pgp/Bcrp | peak brain uptake, cerebellum (PgP/Bcrp; wild type mice): 0.78 SUV | peak brain uptake, cerebral cortex (PgP/Bcrp; wild type mice): 0.74 SUV | radiolysis after formulation [6]: no radiolysis was observed
Compound: [11CH3]Oc1ccccc1CCCCCCC(=O)c1ncc(-c2ccccn2)o1 [[^11C]MPPO, 7-(2-[^11C]methoxyphenyl)-1-(5-(pyridin-2-yl)oxazol-2-yl)heptan-1-one]

Compound: O=C(Nc1cccnn1)N1CCC(=Cc2cccc(Oc3ccc(C(F)(F)F)cn3)c2)CC1 [[^11C]PF-04457845]
logD7.4 [7]: 3.48

Compound: COc1ccccc1CCCCCCC(=O)c1ncc(-c2ccccn2)o1 [MPPO, 7-(2-methoxyphenyl)-1-(5-(pyridin-2-yl)oxazol-2-yl)heptan-1-one]
IC50 (FAAH [8]): 10 nM | selectivity over triacylglycerol hydrolase (TGH) [9]: greater than 500 fold | selectivity over hydrolytic enzyme KIAA1363 [10]: > 10^5 fold

Compound: O=[11C](NC1CCCCC1)Oc1ccc(O)c(-c2ccccc2)c1 [[^11C]CURB]
logD7.4 [7]: 2.8
